STAT3 blocker – IL-6 driven STAT3 reporter inhibitors, primary screen, U3A cells, luciferase, luminescence, MLSCN library; inhibition, % at 5.5 µM; IL-6 STAT3-luciferase reporter; host cell line lacks STAT1; hit rate 0.89% among 190,000;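 active = inhibition above the mean inhibition across all screened compounds plus 3 SD, cut at about 44% in these data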;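 also: 0% = DMSO only wells and 100% = 100 µM nifuroxazide control wells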
PPC-1+TRAIL kill – compounds killing PPC-1 cancer cells with TRAIL present, primary screen, TRAIL potentiator project, ATPLite luminescence, uHTS; PPC-1 cells + TRAIL, ATPLite viability luminescence; cell killing (% activity), % at 4 µM or 5 µM; AID 1443, 2008; hit rate 0.41% among 220,000;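 active = cell killing above 50% in the first pass at 4 µM, then a duplicate retest at 5 µM averaging 50% or more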;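 also: plate controls were cells with TRAIL plus DMSO for no effect and medium-only wells lacking cells for full effect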
C8 TRAIL sens – viability loss with TRAIL in NB7+C8 cells, primary screen, TRAIL sensitizer project, cell-based, ATPlite luminescence | inhibition (viability loss, TRAIL sensitization), % at 10 µM | hit rate 1% among 360,000;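 active = compounds causing at least 50% loss of cell viability in the single-dose screen, relative to plate controls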
STAT1 blocker – STAT1 signaling inhibitors, primary screen, cell-based, HTS, luciferase reporter; NIH 3T3 STAT1-luciferase reporter, IFN-gamma, luminescence; inhibition, % at 5.5 µM; hit rate 0.35% among 200,000; AID 920, 2007;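 active = inhibition above a set limit, the mean inhibition across all tested compounds plus 3 SD, cut at about 34% in these data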;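 also: 0% = IFN-gamma with DMSO and 100% = IFN-gamma with 300 µM nifuroxazide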
STAT3 act – IL-6 driven STAT3 reporter potentiators, primary screen, U3A cells, luciferase, luminescence, MLSCN library. IL-6 STAT3-luciferase reporter; 100% = signal with IL-6 EC80 alone. activation (% of control), % at 5.6 µM. hit rate 0.91% among 190,000. AID 871, 2007;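 active = activation above the screen-wide mean of compound activation plus 3 SD, cut at about 130% in these data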;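 also: 0% = background luminescence of wells with medium and substrate only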
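System – human U3A cells carrying STAT3-luciferase construct · Probe or stimulus – Interleukin-6, 33 ng/mL · Schedule – compound 1 h, then IL-6 6 h at 37 °C · Signal – luminescence from STAT3-driven luciferase reporter · Evaluation – percent of IL-6-only median luminescence · Benchmarks – IL-6-only high control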
PPC1 cytotox – cytotoxicity in PPC-1 cells, confirmation, cytotoxicity control for TRAIL apoptosis potentiator project, cell-based, ATP content luminescence. shares compounds with PPC-1+TRAIL kill. hit rate 50% among 1,200. PPC-1 viability, ATPlite luminescence, overnight. cytotoxicity, % at 5 µM;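 active = reconfirmed compounds whose average cytotoxicity reaches 50% or more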;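 also: 0% = DMSO-treated cells and 100% = wells holding medium but no cells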
The depositor's hits bear a star; . = no result given. Compounds with a hit are over-represented: about 1.8% of the library has one in this group of screens.

SMILES	STAT3 blocker	PPC-1+TRAIL kill	C8 TRAIL sens	STAT1 blocker	STAT3 act	PPC1 cytotox
CCCOc1ccc(C2(C(=O)O)CCCC2)cc1	3	11	-10	2	101	13
CCCCCCCCCn1c2c(c(=N)c3c1CCC3)CCCC2	76*	48	31	52*	39	50
Cc1scc(C(=O)N/N=C/c2ccco2)c1C	2	-2	39	-19	98	.
CCOC(=O)c1c(NC(=O)c2noc(C)c2[N+](=O)[O-])sc(C(C)=O)c1C	16	5	-2	10	95	-2
Cc1nc2ccc(NC(=O)c3ccc4ccccc4n3)cc2s1	14	4	6	-39	89	.
NC(=O)c1oc2ccccc2c1NC(=O)c1ccc(F)cc1	-1	24	1	5	106	.
S=C(Nc1ccccc1)Nc1ccccn1	.	.	-3	.	.	.
CC1(c2nnnn2Cc2ccccc2)CCC(=O)N1CCc1ccc(O)cc1 (stereo not given)	.	.	-10	.	.	.
O=C(CSc1nnc(NC(=O)c2ccc(F)cc2F)s1)NC1CCCC1	.	.	47	.	.	.
Cc1cc(C(=O)COC(=O)c2cccn2C)c(C)n1Cc1ccco1	69*	38	63*	37*	46	24
COC(=O)[C@@]12C[C@@H](CC(=O)N3CCN(C(=O)C4CC4)CC3)C(=O)N(Cc3ccc4c(c3)OCO4)C1=CCC(C)(C)C2	.	.	8	.	.	.
C=CCNCCCCOc1ccc(Br)cc1C	-8	18	6	2	109	.
Cc1nn(C)cc1/C=C/C(=O)c1cccs1	-18	23	38	-14	119	6
Cc1cccc(-c2n[nH]nc2C2=CC(=O)CC(C)(C)C2)c1	.	.	-6	.	.	.
CC(=O)c1cccc(NC(=O)CSc2nc(=O)n(CCN3CCOCC3)c3c2CCCC3)c1	.	.	-3	.	.	.
Clc1ccccc1/C=C/c1nc(-c2ccccn2)no1	.	71*	69*	.	.	67*
S=c1[nH]ncn1/N=C/c1ccc(N2CCOCC2)cc1	16	62*	51*	10	86	64*
Cc1nc(CN2CCN(C(=O)NC3(c4ccccc4)CC3)CC2)cs1	2	12	5	-4	99	-3
Cn1c(C(=O)Nc2ccc3c(c2)OCO3)cc2sccc21	-26	6	32	-102	126	12
C/C(=N\NC(=O)c1ccc2c(c1)OCO2)c1ccc(NC(=O)CCCC(=O)O)cc1	.	.	-6	.	.	.
COc1ccc(C(=O)Nc2ccccc2C(=O)N/N=C/c2ccncc2)cc1OC	.	96*	94*	.	.	96*
COC(C)(C)[C@@H](O)COc1c2ccoc2cc2oc(=O)ccc12	.	.	-1	.	.	.
COc1ccc(/C=N/Nc2ncc(-c3ccccc3)cn2)c(OC)c1	16	8	16	-6	87	.
CSc1ncc(C(=O)Nc2cccc(C)c2C)c(C)n1	.	.	-1	.	.	.
O=C(CSc1nnc(Cc2cccs2)n1C1CCCCC1)N1CCCc2ccccc21	0	2	20	2	107	7
SMILES	STAT3 blocker	PPC-1+TRAIL kill	C8 TRAIL sens	STAT1 blocker	STAT3 act	PPC1 cytotox
Cn1nnc(NC(=O)c2ccc(C(C)(C)C)cc2)n1	12	54*	55*	-3	93	53*
COc1ccc(-c2cc(=O)c3c(O)c(OC)c(O)cc3o2)cc1	.	64*	70*	0	.	64*
CC(C)OC(=O)Nc1ccc2c(c1)N(C(=O)N1CCN(C)CC1)c1ccccc1CC2	.	74*	79*	.	.	74*
CN1C(=O)SC(Nc2cccc3ccccc23)C1=O (stereo not given)	5	17	-10	-2	99	.
Nc1ccc(C(=O)OCCCc2nc3cc4ccccc4cc3[nH]2)cc1	.	12	20	.	.	.
CCOc1cc(C2Nc3ccccc3C(=O)N2c2ccccc2)ccc1O (stereo not given)	-1	8	-2	-3	104	.
Cc1ccc(-c2cc3nc(C)cc(NCc4ccco4)n3n2)cc1	-1	14	63*	-56	105	20
O=C(NCc1ccccn1)C(=O)N/N=C/c1ccc2c(c1)OCO2	0	4	1	-18	103	9
Cc1cc(NC(=O)CSc2nc(-c3cccs3)cc(C(F)(F)F)n2)no1	4	-3	-3	0	100	.
O=C(c1ccco1)N1CCN(C(=O)c2cc(-c3ccccc3)nc3ccccc23)CC1	-8	22	42	-5	111	.
Cc1nc2cc(NC(=O)N3c4ccccc4CC3C)ccc2n1C (stereo not given)	35	68*	65*	-35	73	63*
Nc1ccc(Cl)c(-c2nc3ncccc3o2)c1	18	10	-5	-3	91	.
COc1ccc(-n2c(SCC(=O)N3CCCCC3)nnc2-c2cccnc2)cc1	21	14	-5	-1	90	-5
CCOc1ccc(-c2cc(C(=O)N3CCN(C)CC3)c3ccccc3n2)cc1	10	72*	75*	-17	97	67*
CN1CCN(C(=O)c2ccc(COc3ccc(C(C)(C)C)cc3)o2)CC1	-4	22	11	-22	108	22
Nc1ccc(C(=O)NC23CC4CC(CC(C4)C2)C3)cc1	.	.	5	.	.	.
O=c1c2ccccc2cnn1-c1nc2ccccc2[nH]1	107*	94*	94*	94*	9	94*
N/C(=N\OC(=O)c1ccc(Cl)c(Cl)c1)c1ccccn1	2	7	66*	-35	102	18
Cc1ccc(S(=O)(=O)N2CCC(C(=O)NCCc3ccccc3)CC2)cc1	13	-5	-4	0	94	.

Source: PubChem BioAssay
